Data as given in ChEMBL document CHEMBL3421581, “A solid-phase combinatorial approach for indoloquinolizidine-peptides with high affinity at D(1) and D(2) dopamine receptors” (Eur J Med Chem, 2015).
The source made the active and inactive calls. No cut-off for these calls is given here.

Tests used:
[1] = biological target: D(2) dopamine receptor (Homo sapiens) (UniProt P14416); assay: Agonist activity at dopamine D2 receptor (unknown origin) transfected in CHO cells assessed as increase in ERK1/2 phosphorylation after 5 mins by Western blot analysis; format: cell-based
Summary of the method: (§1)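 D2R cDNA transiently transfected into CHO cells by Lipofectamine, used 48 h later. Cells were kept serum-free for 16 h, optionally pretreated 5 min with 1 μM YM 09151-2, then exposed to ligands for 5 min (combined condition used 10 μM test ligand). Lysed in ice-cold buffer, phospho-ERK1/2 read by infrared scanning. Means ± SEM, 3 experiments in duplicate, unpaired t-test vs basal.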

[2] = biological target: D(2) dopamine receptor (Homo sapiens) (UniProt P14416); assay: Allosteric modulating activity at dopamine D2 receptor (unknown origin) expressed in sheep striatum membranes assessed as change in D2R antagonist [3H]-YM09151-2 Koff at 3 uM preincubated for 2 hrs followed by [3H]-YM09151-2 addition by rapid filtration and radioactivity counting; format: cell membranes; conditions: Membrane, in the assay text read “preincubated for 1 hr” for “preincubated for 2 hrs”
Summary of the method: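 Sheep striatal membranes (0.2 mg protein/mL) preincubated 1 h at 25 °C ± 3 μM test ligand in 50 mM Tris-HCl pH 7.4 with 10 mM MgCl2, then 1 nM [3H]-YM 09151-2 added. After 2 h, dissociation started with 10 μM unlabeled YM 09151-2. Total binding measured at intervals by GF/C filtration and scintillation counting. Nonspecific binding taken after 90 min with 10 μM YM 09151-2.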

[3] = biological target: D(2) dopamine receptor (Homo sapiens) (UniProt P14416); assay: Antagonist activity at dopamine D2 receptor (unknown origin) transfected in CHO cells assessed as inhibition of YM09151-2 -induced downregulation of phosphorylated ERK1/2 level at 10 uM after 5 mins by Western blot analysis; format: cell-based; summary of the method: as §1
[4] = biological target: D(2) dopamine receptor (Homo sapiens) (UniProt P14416); assay: Displacement of [3H]-YM09151-2 from dopamine D2 receptor (unknown origin) expressed in sheep striatum membranes assessed as high affinity constant measured per mg of protein after 2 hrs by scintillation counting analysis; format: cell membranes; conditions: Membrane
Summary of the method: (§2)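 Sheep striatal membranes (0.2–0.5 mg protein/mL), 2 h at 25 °C in 50 mM Tris-HCl pH 7.4 with 10 mM MgCl2. Radioligand was [3H]-SCH 23390 for D1R (nonspecific: 50 μM SCH 23390) or [3H]-YM 09151-2 for D2R (nonspecific: 50 μM raclopride). Competitor tested at 9 concentrations, 1 nM–50 μM, in triplicate. Total binding fitted by nonlinear regression to a two-site model. Means ± SD of three experiments.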

[5] = biological target: D(2) dopamine receptor (Homo sapiens) (UniProt P14416); assay: Displacement of [3H]-YM09151-2 from dopamine D2 receptor (unknown origin) expressed in sheep striatum membranes assessed as low affinity constant measured per mg of protein after 2 hrs by scintillation counting analysis; format: cell membranes; conditions: Membrane; summary of the method: as §2

Chain of D(2) dopamine receptor (Homo sapiens) (P14416 whole entry): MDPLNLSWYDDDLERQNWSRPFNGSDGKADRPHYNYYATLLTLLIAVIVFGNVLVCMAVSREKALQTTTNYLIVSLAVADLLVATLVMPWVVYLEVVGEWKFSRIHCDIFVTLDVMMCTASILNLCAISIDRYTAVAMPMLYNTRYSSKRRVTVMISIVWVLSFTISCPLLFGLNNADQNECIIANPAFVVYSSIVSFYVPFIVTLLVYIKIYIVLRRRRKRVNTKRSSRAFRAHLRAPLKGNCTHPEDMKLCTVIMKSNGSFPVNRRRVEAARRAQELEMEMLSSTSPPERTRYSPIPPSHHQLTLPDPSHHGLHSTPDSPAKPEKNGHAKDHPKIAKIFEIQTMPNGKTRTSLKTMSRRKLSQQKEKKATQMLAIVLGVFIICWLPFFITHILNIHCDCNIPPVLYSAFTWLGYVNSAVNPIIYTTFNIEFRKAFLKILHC

Activity [1] | Activity [2] | inhibition [3] | Activity [4] [pmol] | Activity [5] [pmol] | Structure (SMILES)
Dose-dependent effect | inactive | inactive | 0.04 | 0.12 | NCCCC[C@H](NC(=O)[C@H](Cc1ccc(F)c(F)c1)NC(=O)[C@H]1CCCN1C(=O)CCCCCNC(=O)[C@H]1CC[C@@H]2c3[nH]c4ccccc4c3CCN2C1)C(N)=O
– | – | – | 0.06 | 0.12 | NCCCC[C@H](NC(=O)[C@H](Cc1ccc(F)c(F)c1)NC(=O)[C@H]1CCCN1C(=O)CCCCCNC(=O)[C@@H]1CC[C@H]2c3[nH]c4ccccc4c3CCN2C1)C(N)=O
